This is an account of results in ChEMBL document CHEMBL2406998, “Discovery of benzamide analogs as negative allosteric modulators of human neuronal nicotinic receptors: pharmacophore modeling and structure-activity relationship studies” (Bioorg Med Chem, 2013).

Test [1] deals with T1, Neuronal acetylcholine receptor; alpha4/beta2 (Homo sapiens, UniProt P17787+P43681). In words: Non-competitive antagonist activity at human alpha4beta2 nAChR expressed in HEK-tsA201 cells assessed as intracellular calcium level at 0.1 to 100 uM by fluorescence plate reader analysis in presence of epibatidine. It counts as cell-based. The procedure, abridged: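 Epibatidine concentration-response curves were run with and without test compound on hα4β2-expressing HEK tsA201 cells. The read-out was the calcium accumulation assay: cells loaded with Calcium 5 NW dye for 1 h at room temperature in HEPES-buffered Krebs, fluorescence read at ex 485/em 525 nm every 1.5 s. Compound dilutions of 0.1–100 µM were made from DMSO stocks, with DMSO below 1%.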
Background: Calcium assays in cells follow changes in intracellular calcium, usually with a dye or a luminescent sensor.

For test [2], the target named is T1, Neuronal acetylcholine receptor; alpha4/beta2. In words: Agonist activity at human alpha4beta2 nAChR. It counts as protein-complex assay. The procedure, abridged:
(§1)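 HEK tsA201 cells stably expressing the human receptor subtype, plated 24 h ahead at 37 °C, 5% CO2 in supplemented DMEM to a ~100% confluent monolayer. Washed with HEPES-buffered Krebs, loaded 1 h at room temperature with 50% Calcium 5 NW dye. Compounds as HCl salts from 0.01 M DMSO stocks, six concentrations 0.1–100 µM in HBK. Intracellular calcium fluorescence read every 1.5 s (ex 485/em 525 nm).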

For test [3], the target named is T2, Neuronal acetylcholine receptor; alpha3/beta4 (Homo sapiens, UniProt P30926+P32297). Nature of the test: Agonist activity at human alpha3beta4 nAChR. It counts as protein-complex assay. The method in brief: as §1
For test [4], the target named is T2, Neuronal acetylcholine receptor; alpha3/beta4. In words: Antagonist activity at human alpha3beta4 nAChR expressed in HEK-tsA201 cells assessed as inhibition of epibatidine-induced intracellular calcium level by fluorescence plate reader analysis. It is filed as cell-based. The method in brief:
(§2)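 Stably transfected HEK tsA201 cells were plated 24 h ahead and grown at 37 °C, 5% CO2 in supplemented DMEM to a ~100% confluent monolayer. They were washed with HEPES-buffered Krebs, then loaded with 50% Calcium 5 NW dye for 1 h at room temperature. Compounds (HCl salts, six concentrations 0.1–100 µM, DMSO <1%) were tested against 1 µM epibatidine. Fluorescence was read at ex 485/em 525 nm every 1.5 s.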

For test [5], the target named is T1, Neuronal acetylcholine receptor; alpha4/beta2. Nature of the test: Antagonist activity at human alpha4beta2 nAChR expressed in HEK-tsA201 cells assessed as inhibition of epibatidine-induced intracellular calcium level by fluorescence plate reader analysis. It is filed as cell-based. The method in brief:
as §2

The next test is filed under the species Homo sapiens. Nature of the test: Selectivity ratio of IC50 for human alpha3beta4 nAChR to IC50 for human alpha4beta2 nAChR.

pIC50: −log10 of the molar value. Calls of active or inactive are those of the source. No cut-off for these calls is given here.

T2 sequence (P30926 whole entry): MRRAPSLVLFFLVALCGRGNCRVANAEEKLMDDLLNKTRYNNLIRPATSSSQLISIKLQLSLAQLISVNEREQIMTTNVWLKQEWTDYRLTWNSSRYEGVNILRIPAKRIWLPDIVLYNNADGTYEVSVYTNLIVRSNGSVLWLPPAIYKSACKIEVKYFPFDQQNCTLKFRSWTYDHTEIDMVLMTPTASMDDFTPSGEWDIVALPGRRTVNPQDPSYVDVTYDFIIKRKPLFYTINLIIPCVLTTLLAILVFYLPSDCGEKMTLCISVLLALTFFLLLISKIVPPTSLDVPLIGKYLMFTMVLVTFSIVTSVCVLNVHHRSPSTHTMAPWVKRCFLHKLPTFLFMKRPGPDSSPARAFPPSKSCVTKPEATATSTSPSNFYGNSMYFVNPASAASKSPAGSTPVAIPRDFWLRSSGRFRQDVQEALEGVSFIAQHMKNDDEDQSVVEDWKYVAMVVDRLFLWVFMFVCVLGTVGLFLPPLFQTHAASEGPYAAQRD
T2 sequence (P32297 whole entry): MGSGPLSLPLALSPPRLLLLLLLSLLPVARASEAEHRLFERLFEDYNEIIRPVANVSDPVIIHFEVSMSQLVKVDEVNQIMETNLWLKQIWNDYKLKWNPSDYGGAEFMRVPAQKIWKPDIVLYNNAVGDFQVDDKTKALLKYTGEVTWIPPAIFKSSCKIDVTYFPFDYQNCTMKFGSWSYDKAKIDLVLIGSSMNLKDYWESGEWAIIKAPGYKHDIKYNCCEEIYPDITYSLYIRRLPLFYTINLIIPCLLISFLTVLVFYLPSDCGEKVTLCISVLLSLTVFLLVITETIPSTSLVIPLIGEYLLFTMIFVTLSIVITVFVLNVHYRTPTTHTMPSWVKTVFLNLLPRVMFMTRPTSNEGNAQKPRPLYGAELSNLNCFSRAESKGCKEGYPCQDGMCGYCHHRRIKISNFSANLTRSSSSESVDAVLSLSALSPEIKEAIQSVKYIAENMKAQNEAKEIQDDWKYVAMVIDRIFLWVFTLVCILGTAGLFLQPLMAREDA
T1 sequence (P17787 whole entry): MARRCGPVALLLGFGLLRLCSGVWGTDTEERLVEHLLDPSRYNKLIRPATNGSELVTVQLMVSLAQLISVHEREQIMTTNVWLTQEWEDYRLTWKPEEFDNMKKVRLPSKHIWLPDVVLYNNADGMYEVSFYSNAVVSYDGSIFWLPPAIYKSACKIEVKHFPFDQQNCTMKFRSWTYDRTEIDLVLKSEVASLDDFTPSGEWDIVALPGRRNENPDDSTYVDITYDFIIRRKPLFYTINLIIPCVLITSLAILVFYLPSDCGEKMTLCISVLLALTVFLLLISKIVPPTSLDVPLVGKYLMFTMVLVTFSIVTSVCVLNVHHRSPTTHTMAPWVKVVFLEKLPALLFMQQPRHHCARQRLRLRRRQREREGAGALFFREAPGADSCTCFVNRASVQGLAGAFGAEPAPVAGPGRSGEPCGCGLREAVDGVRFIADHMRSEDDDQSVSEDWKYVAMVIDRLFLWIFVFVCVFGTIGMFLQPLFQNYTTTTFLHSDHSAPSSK
T1 sequence (P43681 whole entry): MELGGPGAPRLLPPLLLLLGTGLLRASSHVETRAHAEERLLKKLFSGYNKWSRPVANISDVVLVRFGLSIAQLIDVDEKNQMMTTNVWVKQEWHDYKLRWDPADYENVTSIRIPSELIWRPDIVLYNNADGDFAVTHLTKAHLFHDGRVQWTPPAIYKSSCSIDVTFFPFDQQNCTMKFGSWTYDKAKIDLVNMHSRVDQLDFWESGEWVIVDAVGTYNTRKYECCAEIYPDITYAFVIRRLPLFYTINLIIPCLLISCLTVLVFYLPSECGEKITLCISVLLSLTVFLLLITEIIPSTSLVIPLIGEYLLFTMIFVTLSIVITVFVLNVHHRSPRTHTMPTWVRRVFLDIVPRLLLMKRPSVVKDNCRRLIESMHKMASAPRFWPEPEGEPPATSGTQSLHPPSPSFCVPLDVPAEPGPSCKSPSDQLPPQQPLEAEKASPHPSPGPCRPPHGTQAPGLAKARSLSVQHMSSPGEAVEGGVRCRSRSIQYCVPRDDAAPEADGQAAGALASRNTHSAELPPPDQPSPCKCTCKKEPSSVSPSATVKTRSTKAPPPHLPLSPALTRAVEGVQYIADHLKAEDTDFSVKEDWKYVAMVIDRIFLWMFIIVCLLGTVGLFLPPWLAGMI

As to `C=CCOc1ccc(C(=O)Nc2cccc(C)n2)cc1`, in test [1], the result was Active. The outcome in test [2] and in test [3] was inactive.
As for `C=CCOc1ccc(C(=O)Nc2cccc(NCCC)n2)cc1`, the outcome in test [2] and in test [3] was inactive.
On to `CCCCCCNc1cccc(NC(=O)c2ccc(OCCC)cc2)n1`, for which the result in test [2] and in test [3] was inactive.
`CCOc1ccc(C(=O)Nc2cc(C)cc(C)n2)cc1`: the pIC50 is 4.76 in test [4] and 4.77 in test [5]. Further, the outcome in test [2] and in test [3] was inactive. Further, in the test listed under Homo sapiens, the Ratio IC50 was 1.
Take `CCCOc1ccc(C(=O)Nc2cccc(Nc3ccc(OC)cc3)n2)cc1`: the outcome in test [2] and in test [3] was inactive.
As for `C=C(C)COc1ccc(C(=O)Nc2cccc(C)n2)cc1`, the negative-log IC50 (pIC50) in test [4] was 4.61; in test [5] it was 4.71. In addition, the outcome in test [2] and in test [3] was inactive. The Ratio IC50 in the test filed under Homo sapiens was found to be 1.3.
`CCCOc1ccc(C(=O)Nc2cccc(Nc3ccccc3F)n2)cc1`: the result in test [2] and in test [3] was inactive.
For `CCCOc1ccc(C(=O)Nc2cccc(Nc3ccc(Cl)cc3)n2)cc1`, the outcome in test [2] and in test [3] was inactive.
`CCCOc1ccc(C(=O)Nc2cccc(N3CCCCC3)n2)cc1`: the outcome in test [2] and in test [3] was inactive.
Consider `CCCNc1cccc(NC(=O)c2ccc(OCCC)cc2)n1`, for which the outcome in test [2] and in test [3] was inactive.
As for `C=CCOc1ccc(C(=O)Nc2ccccn2)cc1`, the result in test [2] and in test [3] was inactive.
For the compound `C=CCOc1ccc(C(=O)Nc2cccc(Br)n2)cc1`, the outcome in test [2] and in test [3] was inactive.
Regarding `CCCCCNc1cccc(NC(=O)c2ccc(OCCC)cc2)n1`, the result in test [2] and in test [3] was inactive.
Consider `CCCOc1ccc(C(=O)Nc2cccc(Cl)n2)cc1`, for which, in test [2], the outcome was inactive.
For `CCCCNc1cccc(NC(=O)c2ccc(OCCC)cc2)n1`, the outcome in test [2] and in test [3] was inactive.
For the compound `C=CCOc1ccc(C(=O)Nc2cccc(NCCCC)n2)cc1`, the outcome in test [2] and in test [3] was inactive.
For `CCCOc1ccc(C(=O)Nc2cccc(Nc3ccccc3)n2)cc1`, the result in test [2] and in test [3] was inactive.
As for `CCCOc1ccc(C(=O)Nc2cccc(CC)n2)cc1`, the result in test [2] and in test [3] was inactive.
On to `CNC1(C)C2CCC(C2)C1(C)C` (stereo not drawn) [MECAMYLAMINE], for which the pIC50 in test [5] is 6.22.
Consider `C=CCOc1ccc(C(=O)Nc2cccc(CC)n2)cc1`, for which the outcome in test [2] and in test [3] was inactive.
Consider `CCCOc1ccc(C(=O)Nc2cccc(Nc3cccc(F)c3)n2)cc1`, for which the result in test [2] and in test [3] was inactive.
For `CCCOc1ccc(C(=O)Nc2cccc(NCc3ccccc3)n2)cc1`, the result in test [2] and in test [3] was inactive.
`CCCOc1ccc(C(=O)Nc2cccc(Nc3ccc(F)cc3)n2)cc1`: the outcome in test [2] and in test [3] was inactive.
For the compound `CCCOc1ccc(C(=O)Nc2cnccn2)cc1`, the result in test [2] and in test [3] was inactive. The pIC50 in test [5] was 4.63.
Turning to `C#CCOc1ccc(C(=O)Nc2cccc(C)n2)cc1`, the pIC50 is 4.66 in test [4] and 4.71 in test [5]. The outcome in test [2] and in test [3] was inactive. Besides, the Ratio IC50 in the test listed under Homo sapiens stood at 1.1.
On to `CCCOc1ccc(C(=O)Nc2cccc(Br)n2)cc1`, for which the outcome in test [2] was inactive.
With `COc1cc2c3cc1Oc1cc(ccc1O)C[C@@H]1c4c(cc(OC)c(O)c4Oc4ccc(cc4)C[C@@H]3N(C)CC2)CC[N+]1(C)C`, the negative-log IC50 (pIC50) in test [4] is 5.17; in test [5] it was 5.04.
Consider `C=CCOc1ccc(C(=O)Nc2cccc(Cl)n2)cc1`, for which, in test [2], the outcome was inactive.

The pIC50 is the IC50 on a negative log10 scale, so that one unit is a factor of ten.
